ChEMBL document CHEMBL4811305, “Development of potent and selective Cathepsin C inhibitors free of aortic binding liability by application of a conformational restriction strategy” (Bioorg Med Chem Lett, 2021)
Blank lines part the entries; values can stand above or below the molecule they belong to.

Experiments:
[1] = biological target: T1, Dipeptidyl peptidase 1 (Homo sapiens, UniProt P53634); experiment: Inhibition of human cathepsin C at 1 uM relative to control
[2] = biological target: T1, Dipeptidyl peptidase 1; experiment: Inhibition of human cathepsin C at 10 uM relative to control
[3] = Aldehyde reactivity of the compound in 0.1M phosphate buffer assessed as compound remaining at pH 7.4 measured after 15 hrs in presence of propionaldehyde by HPLC-UV analysis; format: ADME; conditions: phosphate buffer with propionaldehyde, read-out: Stabilty
Method in brief: (§1)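 Each compound was spiked in bulk into propionaldehyde dissolved in 0.1 M phosphate buffer, pH 7.4. Aliquots were taken at intervals and analysed by HPLC-UV to give percent parent remaining, with incubations lasting up to 15 h. Half-life was calculated from the disappearance of parent. Where no analyte remained at 15 h, only the 2 h data were used. Adduct identity was confirmed as molecular ion +40 amu. This was a single experiment (n = 1).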

[4] = Half life of the compound in 0.1M phosphate buffer at pH 7.4 by HPLC-UV analysis; format: physicochemical; method in brief: as §1
[5] = biological target: T1, Dipeptidyl peptidase 1; experiment: Inhibition of human cathepsin C
Method in brief: (§2)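 Values are means of two independent experiments, each run in duplicate.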

[6] = Aldehyde reactivity of the compound in 0.1M phosphate buffer assessed as compound remaining at pH 7.4 measured after 2 hrs in presence of propionaldehyde by HPLC-UV analysis; format: ADME; conditions: phosphate buffer with propionaldehyde, read-out: Stabilty; method in brief: as §1
[7] = biological target: T1, Dipeptidyl peptidase 1; experiment: Inhibition of cellular cathepsin C (unknown origin); method in brief: as §2
[8] = biological target: T2, CYP2C8 (Homo sapiens, UniProt P10632); experiment: Inhibition of CYP2C8 (unknown origin) at 1 uM relative to control; format: ADME
T2 sequence (P10632 whole entry): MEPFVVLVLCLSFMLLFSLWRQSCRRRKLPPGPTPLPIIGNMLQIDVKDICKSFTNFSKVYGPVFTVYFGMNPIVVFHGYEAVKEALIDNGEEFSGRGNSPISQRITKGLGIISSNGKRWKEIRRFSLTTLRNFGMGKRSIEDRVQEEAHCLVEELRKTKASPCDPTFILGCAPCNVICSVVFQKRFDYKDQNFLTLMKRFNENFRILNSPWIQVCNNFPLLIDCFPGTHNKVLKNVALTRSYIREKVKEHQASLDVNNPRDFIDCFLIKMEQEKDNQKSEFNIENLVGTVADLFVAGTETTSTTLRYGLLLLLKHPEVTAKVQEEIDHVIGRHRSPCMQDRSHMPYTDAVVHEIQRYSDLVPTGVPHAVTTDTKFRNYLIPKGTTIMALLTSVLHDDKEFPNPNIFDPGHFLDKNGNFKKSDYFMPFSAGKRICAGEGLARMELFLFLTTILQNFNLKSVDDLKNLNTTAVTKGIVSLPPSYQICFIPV

[9] = biological target: T3, CYP3A4 (Homo sapiens, UniProt P08684); experiment: Inhibition of CYP3A4 (unknown origin) at 10 uM relative to control; format: ADME
T3 sequence (P08684 whole entry): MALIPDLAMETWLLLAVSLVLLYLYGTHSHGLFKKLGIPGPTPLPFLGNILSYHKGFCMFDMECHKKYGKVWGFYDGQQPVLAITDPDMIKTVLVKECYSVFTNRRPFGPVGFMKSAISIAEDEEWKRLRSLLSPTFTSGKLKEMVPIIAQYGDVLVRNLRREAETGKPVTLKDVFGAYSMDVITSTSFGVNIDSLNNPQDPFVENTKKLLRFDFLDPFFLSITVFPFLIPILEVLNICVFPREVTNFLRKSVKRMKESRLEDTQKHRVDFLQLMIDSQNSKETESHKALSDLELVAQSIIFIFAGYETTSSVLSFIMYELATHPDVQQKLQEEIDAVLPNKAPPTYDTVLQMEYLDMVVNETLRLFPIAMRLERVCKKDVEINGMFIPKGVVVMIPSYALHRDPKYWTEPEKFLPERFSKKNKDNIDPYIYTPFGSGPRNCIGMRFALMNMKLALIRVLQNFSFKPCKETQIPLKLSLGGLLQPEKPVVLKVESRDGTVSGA

[10] = biological target: T4, CYP1A2 (Homo sapiens, UniProt P05177); experiment: Inhibition of CYP1A2 (unknown origin) at 10 uM relative to control; format: ADME
T4 sequence (P05177 whole entry): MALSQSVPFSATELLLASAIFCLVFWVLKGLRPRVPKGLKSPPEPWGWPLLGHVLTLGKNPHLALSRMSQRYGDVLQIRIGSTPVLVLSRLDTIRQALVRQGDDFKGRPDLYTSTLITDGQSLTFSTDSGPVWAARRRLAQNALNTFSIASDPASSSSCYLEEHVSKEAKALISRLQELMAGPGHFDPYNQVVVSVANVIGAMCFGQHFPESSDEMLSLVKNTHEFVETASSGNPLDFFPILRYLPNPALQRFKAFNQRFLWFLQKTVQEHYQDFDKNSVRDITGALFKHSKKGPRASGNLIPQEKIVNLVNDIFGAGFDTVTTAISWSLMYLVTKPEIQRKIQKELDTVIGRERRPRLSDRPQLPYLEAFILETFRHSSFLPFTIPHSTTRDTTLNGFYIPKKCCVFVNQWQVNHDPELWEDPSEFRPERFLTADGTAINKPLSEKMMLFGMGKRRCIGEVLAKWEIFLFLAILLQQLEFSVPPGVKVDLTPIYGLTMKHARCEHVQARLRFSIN

[11] = biological target: T2, CYP2C8; experiment: Inhibition of CYP2C8 (unknown origin) at 10 uM relative to control; format: ADME
[12] = Stability of the compound in mouse plasma; format: ADME, cell-free
[13] = biological target: T5, CYP2C9 (Homo sapiens, UniProt P11712); experiment: Inhibition of CYP2C9 (unknown origin) at 10 uM relative to control; format: ADME
T5 sequence (P11712 whole entry): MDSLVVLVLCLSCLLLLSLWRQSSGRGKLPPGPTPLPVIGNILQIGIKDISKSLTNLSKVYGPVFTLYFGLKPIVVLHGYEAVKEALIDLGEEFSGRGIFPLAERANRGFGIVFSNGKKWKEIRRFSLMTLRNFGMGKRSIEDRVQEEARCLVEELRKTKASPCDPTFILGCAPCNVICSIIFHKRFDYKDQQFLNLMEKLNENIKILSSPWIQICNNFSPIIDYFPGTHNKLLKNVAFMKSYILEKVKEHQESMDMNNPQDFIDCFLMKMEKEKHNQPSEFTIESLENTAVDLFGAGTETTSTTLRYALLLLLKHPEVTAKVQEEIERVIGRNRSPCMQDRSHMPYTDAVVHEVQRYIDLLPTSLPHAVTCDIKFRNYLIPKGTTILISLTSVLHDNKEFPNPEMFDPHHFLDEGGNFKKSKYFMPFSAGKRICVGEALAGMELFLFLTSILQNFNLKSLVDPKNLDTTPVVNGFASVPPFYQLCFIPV

[14] = Metabolic stability in mouse liver microsomes assessed as compound remaining measured after 60 mins; format: ADME, Microsome; conditions: read-out: Stabilty
Method in brief: (§3)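 The readout was percent of parent remaining after 60 min incubation with liver microsomal preparations. Values are the mean of three replicates ± SD.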

[15] = Metabolic stability in human liver microsomes assessed as compound remaining measured after 60 mins; format: ADME, Microsome; conditions: read-out: Stabilty; method in brief: as §3
[16] = biological target: T6, CYP2C19 (Homo sapiens, UniProt P33261); experiment: Inhibition of CYP2C19 (unknown origin) at 10 uM relative to control; format: ADME
T6 sequence (P33261 whole entry): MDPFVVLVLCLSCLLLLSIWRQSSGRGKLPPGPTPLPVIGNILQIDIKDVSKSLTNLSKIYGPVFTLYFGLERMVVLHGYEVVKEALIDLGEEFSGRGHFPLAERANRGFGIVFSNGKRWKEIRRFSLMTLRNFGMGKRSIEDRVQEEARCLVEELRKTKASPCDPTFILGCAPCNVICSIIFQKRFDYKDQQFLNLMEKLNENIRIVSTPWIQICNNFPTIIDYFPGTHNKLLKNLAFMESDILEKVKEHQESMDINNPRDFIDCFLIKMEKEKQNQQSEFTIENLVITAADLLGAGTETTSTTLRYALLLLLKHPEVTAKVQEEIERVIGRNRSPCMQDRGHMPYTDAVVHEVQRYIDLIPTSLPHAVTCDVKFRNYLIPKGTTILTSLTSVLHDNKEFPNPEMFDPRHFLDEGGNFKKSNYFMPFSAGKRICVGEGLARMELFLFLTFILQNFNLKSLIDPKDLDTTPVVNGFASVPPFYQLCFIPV

[17] = species: Homo sapiens; experiment: Selectivity for human cathepsin C over cathepsin B (unknown origin)
[18] = Stability of the compound in human plasma; format: ADME, cell-free
[19] = biological target: T4, CYP1A2; experiment: Inhibition of CYP1A2 (unknown origin) at 1 uM relative to control; format: ADME
[20] = species: Homo sapiens; experiment: Selectivity for human cathepsin C over cathepsin L (unknown origin)
[21] = Stability of the compound in rat plasma; format: ADME, cell-free
[22] = biological target: T5, CYP2C9; experiment: Inhibition of CYP2C9 (unknown origin) at 1 uM relative to control; format: ADME
[23] = biological target: T3, CYP3A4; experiment: Inhibition of CYP3A4 (unknown origin) at 1 uM relative to control; format: ADME
[24] = species: Homo sapiens; experiment: Selectivity for human cathepsin C over cathepsin S (unknown origin)
[25] = biological target: T7, CYP2D6 (Homo sapiens, UniProt P10635); experiment: Inhibition of CYP2D6 (unknown origin) at 10 uM relative to control; format: ADME
T7 sequence (P10635 whole entry): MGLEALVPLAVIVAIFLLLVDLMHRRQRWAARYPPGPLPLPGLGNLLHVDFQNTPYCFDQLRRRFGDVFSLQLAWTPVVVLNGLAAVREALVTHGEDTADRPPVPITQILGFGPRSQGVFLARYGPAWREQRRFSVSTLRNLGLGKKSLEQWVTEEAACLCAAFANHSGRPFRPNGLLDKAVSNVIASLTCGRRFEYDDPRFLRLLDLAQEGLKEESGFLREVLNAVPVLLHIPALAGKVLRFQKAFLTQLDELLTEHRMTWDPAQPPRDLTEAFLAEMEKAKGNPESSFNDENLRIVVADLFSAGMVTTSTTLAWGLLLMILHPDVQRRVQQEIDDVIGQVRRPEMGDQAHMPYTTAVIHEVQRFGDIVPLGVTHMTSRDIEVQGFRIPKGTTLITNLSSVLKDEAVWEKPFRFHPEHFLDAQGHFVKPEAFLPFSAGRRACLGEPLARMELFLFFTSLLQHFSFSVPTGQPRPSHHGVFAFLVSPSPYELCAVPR

[26] = biological target: T7, CYP2D6; experiment: Inhibition of CYP2D6 (unknown origin) at 1 uM relative to control; format: ADME
[27] = species: Homo sapiens; experiment: Selectivity for human cathepsin C over cathepsin K (unknown origin)
[28] = Metabolic stability in rat liver microsomes assessed as compound remaining measured after 60 mins; format: ADME, Microsome; conditions: read-out: Stabilty; method in brief: as §3
[29] = biological target: T6, CYP2C19; experiment: Inhibition of CYP2C19 (unknown origin) at 1 uM relative to control; format: ADME
[30] = Aldehyde reactivity of the compound in 0.1M phosphate buffer assessed as compound remaining at pH 7.4 measured after 1 hr in presence of propionaldehyde by HPLC-UV analysis; format: ADME; conditions: phosphate buffer with propionaldehyde, read-out: Stabilty; method in brief: as §1

T1 sequence (P53634 25-134 limits assumed): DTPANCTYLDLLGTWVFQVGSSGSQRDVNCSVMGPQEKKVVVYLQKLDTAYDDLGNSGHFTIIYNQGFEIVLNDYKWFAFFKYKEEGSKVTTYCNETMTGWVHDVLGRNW
T1 sequence (P53634 231-394 limits assumed): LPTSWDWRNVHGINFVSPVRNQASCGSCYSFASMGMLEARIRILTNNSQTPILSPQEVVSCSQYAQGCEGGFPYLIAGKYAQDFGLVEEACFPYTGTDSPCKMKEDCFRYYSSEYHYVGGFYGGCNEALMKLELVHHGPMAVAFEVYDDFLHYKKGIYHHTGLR
T1 sequence (P53634 395-463 limits assumed): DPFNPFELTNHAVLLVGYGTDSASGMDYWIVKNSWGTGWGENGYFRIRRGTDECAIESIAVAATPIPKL

SMILES: N#Cc1ccc(-c2ccc(C[C@@H](C#N)NC(=O)[C@@H](N)C34CC5CC(CC(O)(C5)C3)C4)cc2)cc1
- inhibition [1]: 3.29%
- inhibition [2]: 2.19%

SMILES: Cn1c(=O)oc2ccc(-c3ccc(C[C@@H](C#N)NC(=O)[C@@H]4CNCCCO4)cc3)cc21 [BRENSOCATIB]
- remaining at 15 h [3]: 95%
- half-life [4]: > 15 h

SMILES: N#Cc1ccc(-c2ccc(C[C@@H](C#N)NC(=O)[C@@H]3C[C@@H]4C[C@@H]4N3)cc2)cc1
- inhibition [1]: 83.9%
- inhibition [2]: 97.9%
- IC50 [5]: 223 nM

SMILES: N#Cc1ccc(-c2ccc(C[C@@H](C#N)NC(=O)[C@@H]3CC4CCCC[C@@H]4N3)cc2)cc1 (single isomer, unassigned)
- inhibition [1]: 88.7%
- inhibition [2]: 99%
- IC50 [5]: 154 nM
- IC50 [7]: 1720 nM

SMILES: N#Cc1ccc(-c2ccc(C[C@@H](C#N)NC(=O)[C@@H]3CC4(CCCC4)CN3)cc2)cc1
- inhibition [1]: 99%
- inhibition [2]: 99.7%
- remaining at 15 h [3]: 0%
- IC50 [5]: 10.2 nM
- IC50 [7]: 69 nM
- half-life [4]: 0.56 h

SMILES: N#Cc1ccc(-c2ccc(C[C@@H](C#N)NC(=O)[C@@H]3CC4(CCCCC4)CN3)cc2)cc1
- inhibition [1]: 84.3%
- inhibition [2]: 99.3%
- IC50 [5]: 228 nM

SMILES: N#Cc1ccc(-c2ccc(C[C@@H](C#N)NC(=O)[C@@H]3C[C@H]4CCC[C@@H]4N3)cc2)cc1
- inhibition [1]: 6.55%
- inhibition [2]: 50.1%
- remaining at 15 h [3]: 100%

SMILES: N#Cc1ccc(-c2ccc(C[C@@H](C#N)NC(=O)[C@@H]3C[C@@H]4CCC[C@@H]4N3)cc2)cc1
- inhibition at 1 µM [8]: 11.8%
- inhibition at 10 µM [9]: 33.8%
- inhibition [1]: 99.2%
- inhibition at 10 µM [10]: 43.7%
- inhibition [2]: 100%
- inhibition at 10 µM [11]: 40.1%
- Stabilty [12]: Stable
- inhibition at 10 µM [13]: 32.4%
- remaining at 1 h [14]: 6%
- remaining at 1 h [15]: 1%
- inhibition at 10 µM [16]: 38.4%
- Selectivity ratio [17]: 2260
- Stabilty [18]: Stable
- inhibition at 1 µM [19]: 15.2%
- Selectivity ratio [20]: 10800
- Stabilty [21]: Stable
- remaining at 15 h [3]: 97%
- IC50 [5]: 9.27 nM
- inhibition at 1 µM [22]: 12%
- inhibition at 1 µM [23]: 2.2%
- IC50 [7]: 699 nM
- Selectivity ratio [24]: 4400
- inhibition at 10 µM [25]: 88.3%
- half-life [4]: > 15 h
- inhibition at 1 µM [26]: 69.7%
- Selectivity ratio [27]: 93
- remaining at 1 h [28]: 3%
- inhibition at 1 µM [29]: 17.1%

SMILES: N#Cc1ccc(-c2ccc(C[C@@H](C#N)NC(=O)C3(N)CCOCC3)cc2)cc1
- inhibition [1]: 99.2%
- inhibition [2]: 99.9%
- remaining at 1 h [30]: 15%
- half-life [4]: 0.36 h

SMILES: N#Cc1ccc(-c2ccc(C[C@@H](C#N)NC(=O)[C@@H]3CC4(CC4)CN3)cc2)cc1
- inhibition [1]: 92.4%
- inhibition [2]: 99.5%
- IC50 [5]: 77.6 nM

SMILES: N#Cc1ccc(-c2ccc(C[C@@H](C#N)NC(=O)[C@@H]3C[C@H]4CCC[C@H]4N3)cc2)cc1
- inhibition [1]: 85.6%
- inhibition [2]: 98.2%
- remaining at 15 h [3]: 7%
- IC50 [5]: 77.7 nM
- IC50 [7]: 79.1 nM
- half-life [4]: 5.3 h

SMILES: N#Cc1ccc(-c2ccc(C[C@@H](C#N)NC(=O)[C@H]3COCCN3)cc2)cc1
- inhibition [1]: 2.2%
- inhibition [2]: 14.2%

SMILES: N#Cc1ccc(-c2ccc(C[C@@H](C#N)NC(=O)[C@@H]3COCCN3)cc2)cc1
- inhibition [1]: 75.5%
- inhibition [2]: 96.3%
- remaining at 15 h [3]: 48%
- IC50 [5]: 308 nM
- IC50 [7]: 9720 nM
- half-life [4]: 15.8 h

The next lines start with the values.

- inhibition [1]: 1.11%
- inhibition [2]: 1.11%
SMILES: N#Cc1ccc(-c2ccc(C[C@@H](C#N)NC(=O)[C@H]3CN4CCC[C@@H]4CN3)cc2)cc1

- inhibition [1]: 91.5%
- inhibition [2]: 99.1%
- remaining at 2 h [6]: 8.5%
- IC50 [5]: 91.5 nM
- half-life [4]: 0.56 h
SMILES: N#Cc1ccc(-c2ccc(C[C@@H](C#N)NC(=O)[C@@H]3CCCN3)cc2)cc1

- inhibition [1]: 68.3%
- inhibition [2]: 95%
- IC50 [5]: 394 nM
SMILES: N#Cc1ccc(-c2ccc(C[C@@H](C#N)NC(=O)[C@H]3CN4CCC[C@H]4CN3)cc2)cc1

- inhibition [1]: 4.63%
- inhibition [2]: 22.8%
SMILES: N#Cc1ccc(-c2ccc(C[C@@H](C#N)NC(=O)[C@@H]3CN4CCC[C@@H]4CN3)cc2)cc1

- inhibition [1]: 1.2%
- inhibition [2]: 0%
SMILES: N#Cc1ccc(-c2ccc(C[C@@H](C#N)NC(=O)[C@@H]3CN4CCC[C@H]4CN3)cc2)cc1

- inhibition [1]: 97.2%
- inhibition [2]: 98.2%
- IC50 [5]: 27.8 nM
- IC50 [7]: 150 nM
SMILES: N#Cc1ccc(-c2ccc(C[C@@H](C#N)NC(=O)[C@@H]3CC4(CCC4)CN3)cc2)cc1
